Active and inactive are the calls of the source. The rule behind the calls is not given here.
Experiments:
Rattus norvegicus [1] = assay: Diuretic activity in acute sodium loaded Wistar rat assessed as potassium level in urine at 50 mg/kg, po measured for 0 to 5 hrs post drug dosing by flame photometer relative to urea; assay type: functional
How it was run: (§1)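 Female Wistar rats (150–200 g), fasted 16 h. Drug in 1% saline given orally at 15 mL/kg; animals kept in individual metabolic cages with water ad libitum. Urine collected 0–5 h. Each test had vehicle and urea (1000 mg/kg) groups. Na⁺ and K⁺ measured by flame photometry, Cl⁻ by chloride analyzer. Group means for volume and each ion expressed as a ratio to the urea group.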

Rattus norvegicus [2] = assay: Antihypertensive activity in spontaneous hypertensive rat assessed as drop in systolic blood pressure at 50 mg/kg, po administered at 0 hrs on days 1, 2 and 3 measured at 2 hrs after drug dose on day 3 by indirect tail-cuff method; assay type: functional, Artery
How it was run: (§2)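 Spontaneously hypertensive rats, tail-cuff (indirect) systolic pressure. Pairs of rats held in a wire basket, conditioned 20 min in a 40 °C incubator. Each reading is the mean of 3–5 determinations. Rats had 2-week training for baseline; those below 175 mmHg were excluded. Oral dosing at 0 h on days 1–3 in groups of six, read before dosing and 2 h after the day-3 dose; paired t test.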

Rattus norvegicus [3] = assay: Diuretic activity in acute sodium loaded Wistar rat assessed as chloride level in urine at 50 mg/kg, po measured for 0 to 5 hrs post drug dosing by chloride analyzer relative to urea; assay type: functional; how it was run: as §1
Rattus norvegicus [4] = assay: Diuretic activity in acute sodium loaded Wistar rat assessed as urine volume at 50 mg/kg, po measured for 0 to 5 hrs post drug dosing relative to urea; assay type: functional; how it was run: as §1
Mus musculus = assay: Antidepressant activity in CD-1 mouse at 25 mg/kg, ip administered 30 mins prior to tetrabenazine challenge measured after 30 mins by tetrabenazine assay; assay type: functional, organism-based; parameters: dose 25 mg/kg
Rattus norvegicus [5] = assay: Diuretic activity in acute sodium loaded Wistar rat assessed as sodium level in urine at 50 mg/kg, po measured for 0 to 5 hrs post drug dosing by flame photometer relative to urea; assay type: functional; how it was run: as §1
Rattus norvegicus [6] = assay: Diuretic activity in acute sodium loaded Wistar rat assessed as urine volume at 25 mg/kg, po measured for 0 to 5 hrs post drug dosing relative to urea; assay type: functional; how it was run: as §1
Rattus norvegicus [7] = assay: Diuretic activity in acute sodium loaded Wistar rat assessed as chloride level in urine at 25 mg/kg, po measured for 0 to 5 hrs post drug dosing by chloride analyzer relative to urea; assay type: functional; how it was run: as §1
Rattus norvegicus [8] = assay: Diuretic activity in acute sodium loaded Wistar rat assessed as sodium level in urine at 25 mg/kg, po measured for 0 to 5 hrs post drug dosing by flame photometer relative to urea; assay type: functional; how it was run: as §1
Rattus norvegicus [9] = assay: Diuretic activity in acute sodium loaded Wistar rat assessed as potassium level in urine at 25 mg/kg, po measured for 0 to 5 hrs post drug dosing by flame photometer relative to urea; assay type: functional; how it was run: as §1
Rattus norvegicus [10] = assay: Antihypertensive activity in spontaneous hypertensive rat assessed as drop in systolic blood pressure at 100 mg/kg, po administered at 0 hrs on days 1, 2 and 3 measured at 2 hrs after drug dose on day 3 by indirect tail-cuff method; assay type: functional, Artery; how it was run: as §2
Rattus norvegicus [11] = assay: Antihypertensive activity in spontaneous hypertensive rat assessed as drop in systolic blood pressure at 25 mg/kg, po administered at 0 hrs on days 1, 2 and 3 measured at 2 hrs after drug dose on day 3 by indirect tail-cuff method; assay type: functional, Artery; how it was run: as §2
Rattus norvegicus [12] = assay: Diuretic activity in acute sodium loaded Wistar rat assessed as urine volume at 10 mg/kg, po measured for 0 to 5 hrs post drug dosing relative to urea; assay type: functional; how it was run: as §1
Rattus norvegicus [13] = assay: Diuretic activity in acute sodium loaded Wistar rat assessed as urine volume at 2 mg/kg, po measured for 0 to 5 hrs post drug dosing relative to urea; assay type: functional; how it was run: as §1
Rattus norvegicus [14] = assay: Diuretic activity in acute sodium loaded Wistar rat assessed as chloride level in urine at 5 mg/kg, po measured for 0 to 5 hrs post drug dosing by chloride analyzer relative to urea; assay type: functional; how it was run: as §1
Rattus norvegicus [15] = assay: Diuretic activity in acute sodium loaded Wistar rat assessed as sodium level in urine at 2 mg/kg, po measured for 0 to 5 hrs post drug dosing by flame photometer relative to urea; assay type: functional; how it was run: as §1
Rattus norvegicus [16] = assay: Diuretic activity in acute sodium loaded Wistar rat assessed as urine volume at 5 mg/kg, po measured for 0 to 5 hrs post drug dosing relative to urea; assay type: functional; how it was run: as §1
Rattus norvegicus [17] = assay: Diuretic activity in acute sodium loaded Wistar rat assessed as potassium level in urine at 2 mg/kg, po measured for 0 to 5 hrs post drug dosing by flame photometer relative to urea; assay type: functional; how it was run: as §1
Rattus norvegicus [18] = assay: Diuretic activity in acute sodium loaded Wistar rat assessed as chloride level in urine at 2 mg/kg, po measured for 0 to 5 hrs post drug dosing by chloride analyzer relative to urea; assay type: functional; how it was run: as §1
Rattus norvegicus [19] = assay: Diuretic activity in acute sodium loaded Wistar rat assessed as potassium level in urine at 10 mg/kg, po measured for 0 to 5 hrs post drug dosing by flame photometer relative to urea; assay type: functional; how it was run: as §1
Rattus norvegicus [20] = assay: Diuretic activity in acute sodium loaded Wistar rat assessed as chloride level in urine at 10 mg/kg, po measured for 0 to 5 hrs post drug dosing by chloride analyzer relative to urea; assay type: functional; how it was run: as §1
Canis familiaris [21] = assay: Antihypertensive activity in acute anesthetized dog at 10 mg/kg, iv; assay type: functional, organism-based; parameters: dose 10 mg/kg; conditions: Canis lupus familiaris
Canis familiaris [22] = assay: Diuretic activity in dog at 20 mg/kg, iv; assay type: functional, organism-based; parameters: dose 20 mg/kg; conditions: Canis lupus familiaris, Urine
Rattus norvegicus [23] = assay: Diuretic activity in acute sodium loaded Wistar rat assessed as sodium level in urine at 10 mg/kg, po measured for 0 to 5 hrs post drug dosing by flame photometer relative to urea; assay type: functional; how it was run: as §1
Canis familiaris [24] = assay: Diuretic activity in dog at 1 to 50 mg/kg, po; assay type: functional, organism-based; conditions: Canis lupus familiaris, Urine
Rattus norvegicus [25] = assay: Diuretic activity in acute sodium loaded Wistar rat assessed as sodium level in urine at 5 mg/kg, po measured for 0 to 5 hrs post drug dosing by flame photometer relative to urea; assay type: functional; how it was run: as §1
Rattus norvegicus [26] = assay: Diuretic activity in acute sodium loaded Wistar rat assessed as potassium level in urine at 5 mg/kg, po measured for 0 to 5 hrs post drug dosing by flame photometer relative to urea; assay type: functional; how it was run: as §1
Rattus norvegicus [27] = assay: Hypotensive activity in DOCA rat at 25 to 50 mg/kg, po; assay type: functional, organism-based
Rhesus monkey = assay: Diuretic activity in rhesus monkey at 10 to 20 mg/kg, po; assay type: functional, organism-based; conditions: Macaca mulatta, Urine
Rattus norvegicus [28] = assay: Antihypertensive activity in spontaneous hypertensive rat assessed as drop in systolic blood pressure at 10 mg/kg, po administered at 0 hrs on days 1, 2 and 3 measured at 2 hrs after drug dose on day 3 by indirect tail-cuff method; assay type: functional, Artery; how it was run: as §2

O=S(=O)(c1ccccc1)N1CCC2(CC1)OC(c1ccccc1)c1ccccc12 (stereo not given)
Ratio (Rattus norvegicus [1]): 0.57 | Activity (Rattus norvegicus [2]): 13 mmHg | Ratio (Rattus norvegicus [3]): 0.79 | Ratio (Rattus norvegicus [4]): 0.63 | Activity (Mus musculus): inactive | Ratio (Rattus norvegicus [5]): 0.7

[O-][S+](c1ccccc1)N1CCC2(CC1)OC(c1ccccc1)c1ccccc12 (stereo not given)
Ratio (Rattus norvegicus [1]): 1 | Ratio (Rattus norvegicus [6]): 0.81 | Ratio (Rattus norvegicus [4]): 1.74 | Ratio (Rattus norvegicus [7]): 1.18 | Ratio (Rattus norvegicus [8]): 1.22 | Ratio (Rattus norvegicus [9]): 0.68 | Activity (Rattus norvegicus [10]): 22 mmHg | Activity (Mus musculus): inactive | Ratio (Rattus norvegicus [5]): 2.2

NS(=O)(=O)c1cc2c(cc1Cl)N=CNS2(=O)=O [CHLOROTHIAZIDE]
Ratio (Rattus norvegicus [1]): 1.1 | Ratio (Rattus norvegicus [4]): 1.6 | Ratio (Rattus norvegicus [5]): 2.2

O=[N+]([O-])c1ccc(SN2CCC3(CC2)OC(c2ccccc2)c2ccccc23)cc1 (stereo not given)
Activity (Rattus norvegicus [11]): 9 mmHg | Ratio (Rattus norvegicus [1]): 1.2 | Ratio (Rattus norvegicus [6]): 0.59 | Ratio (Rattus norvegicus [3]): 2.3 | Ratio (Rattus norvegicus [4]): 1.73 | Ratio (Rattus norvegicus [7]): 0.75 | Ratio (Rattus norvegicus [8]): 0.76 | Ratio (Rattus norvegicus [9]): 0.58 | Activity (Mus musculus): inactive | Ratio (Rattus norvegicus [5]): 2.41

COc1ccc(SN2CCC3(CC2)OC(c2ccccc2)c2ccccc23)cc1 (stereo not given)
Ratio (Rattus norvegicus [1]): 0.8 | Activity (Rattus norvegicus [2]): 14 mmHg | Ratio (Rattus norvegicus [6]): 1.4 | Ratio (Rattus norvegicus [3]): 1.47 | Ratio (Rattus norvegicus [4]): 1.47 | Ratio (Rattus norvegicus [8]): 0.97 | Ratio (Rattus norvegicus [9]): 0.84 | Activity (Mus musculus): inactive | Ratio (Rattus norvegicus [5]): 1.78

c1ccc(SN2CCC3(CC2)OC(c2ccccc2)c2ccccc23)cc1 (stereo not given)
Activity (Rattus norvegicus [11]): 44 mmHg | Ratio (Rattus norvegicus [1]): 0.97 | Activity (Rattus norvegicus [2]): 66 mmHg | Ratio (Rattus norvegicus [6]): 2.2 | Ratio (Rattus norvegicus [12]): 1.49 | Ratio (Rattus norvegicus [13]): 1 | Ratio (Rattus norvegicus [3]): 1.85 | Ratio (Rattus norvegicus [4]): 1.71 | Ratio (Rattus norvegicus [14]): 1.43 | Ratio (Rattus norvegicus [15]): 1.2 | Ratio (Rattus norvegicus [8]): 2.5 | Ratio (Rattus norvegicus [16]): 1.2 | Ratio (Rattus norvegicus [9]): 1.2 | Ratio (Rattus norvegicus [17]): 0.74 | Ratio (Rattus norvegicus [18]): 1.19 | Ratio (Rattus norvegicus [19]): 0.94 | Ratio (Rattus norvegicus [20]): 1.62 | Activity (Canis familiaris [21]): inactive | Activity (Canis familiaris [22]): inactive | Ratio (Rattus norvegicus [23]): 1.69 | Activity (Canis familiaris [24]): inactive | Ratio (Rattus norvegicus [25]): 1.31 | Activity (Mus musculus): inactive | Ratio (Rattus norvegicus [5]): 1.83 | Ratio (Rattus norvegicus [26]): 0.86 | Activity (Rattus norvegicus [27]): Active | Activity (Rhesus monkey): inactive

N=C(N)NCCN1CCCCCCC1 [GUANETHIDINE]
Activity (Rattus norvegicus [28]): 34 mmHg

— ChEMBL document CHEMBL3244070, “Spiro[isobenzofuran-1(3H),4'-piperidines]. 3. Diuretic and antihypertensive properties of compounds containing a sulfur attached to nitrogen” (1978)
